In ChEMBL document CHEMBL1126270, “Synthesis of 3-[(2,3-dihydro-1,1,3-trioxo-1,2-benzisothiazol-2-yl)alkyl] 1,4-dihydropyridine-3,5-dicarboxylate derivatives as calcium channel modulators” (J Med Chem, 1992):

Legend:
[1] = molecular target: T1, Voltage-dependent L-type calcium channel subunit alpha-1C (Oryctolagus cuniculus, UniProt P15381); test: Blockade of calcium-evoked contractions in depolarized aortic strips; type: functional, tissue-based, Aorta
Oryctolagus cuniculus [2] = species on record: Oryctolagus cuniculus; test: Relative potency was evaluated. (relative potency = IC50 of compound / IC50 of nifedipine); type: functional
Oryctolagus cuniculus [3] = species on record: Oryctolagus cuniculus; test: Recovery of the initial contraction of rabbit aortic strips, blocked at 10e-7 M concentration.; conditions: Aorta
[4] = molecular target: T1, Voltage-dependent L-type calcium channel subunit alpha-1C; conditions: rabbit, Aorta
Oryctolagus cuniculus [5] = species on record: Oryctolagus cuniculus; test: Relative potency evaluated (relative potency = IC50 of compound / IC50 of nifedipine) in rabbit; type: functional
[6] = molecular target: T1, Voltage-dependent L-type calcium channel subunit alpha-1C; test: Selectivity index was measured as the IC50 needed to depress the heart beat divided by IC50 needed to block [Ca2+] contractions in rabbit aortic strips; type: functional, tissue-based, Aorta
Oryctolagus cuniculus [7] = species on record: Oryctolagus cuniculus; test: Blockade of calcium-evoked contractions evaluated in depolarized rabbit aortic strips; type: functional; conditions: Aorta
Procedure, shortened: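 Male New Zealand rabbit thoracic aorta, helicoidal strips, 2.5 g preload, Krebs–bicarbonate, 37 °C, 95% O2/5% CO2, pH 7.4. After 1 h equilibration, depolarized with 35 mM K+; 1.5 mM Ca2+ added 10 min later, repeated until reproducible. Compound at increasing concentrations from 20 min before and during Ca2+ addition; responses normalized to initial tension; IC50 by Finney method.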

Oryctolagus cuniculus [8] = species on record: Oryctolagus cuniculus; test: Inhibition of electrically stimulated rabbit left atria contraction; type: functional
Procedure, shortened: (§1)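 Rabbit left atria electrically driven (1 Hz, 10 ms, twice threshold voltage), equilibrated 1–1.5 h. Compounds added cumulatively (10^-10–10^-6 M), diluted from DMSO stocks into Krebs–Henseleit, final DMSO <0.1%. Isometric force recorded; IC50 from contractile force relative to initial control values, with 95% confidence limits.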

Rattus norvegicus [9] = test: Systolic blood pressure after administration of a single oral dose (20 mg/kg) in spontaneously hypertensive rats; type: functional
Procedure, shortened: (§2)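 Conscious SHR trained 2 weeks, warmed at 31 ± 1 °C for 2 h; tail plethysmography SBP, mean of five readings; only rats above 170 mmHg used. After 24 h fasting, 20 mg/kg by gavage in 20% PEG-400/0.5% methylcellulose (10 mL/kg); SBP change read 1 h post-dose, n = 12.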

Rattus norvegicus [10] = species on record: Rattus norvegicus; test: Duration of action in spontaneously hypertensive rats.; type: functional
Procedure, shortened: (§3)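 Anesthetized (pentobarbitone 70 mg/kg ip) Okamoto SHR, 290 ± 30 g; carotid pressure, femoral vein dosing. Cumulative increasing iv bolus doses of 1, 3, 6, 10, 20, 30 µg/kg in PEG-400 (0.1 mL/kg), each recorded 15 min; ED25 for lowering SBP and DBP and duration of hypotensive action estimated.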

Oryctolagus cuniculus [11] = species on record: Oryctolagus cuniculus; test: Inhibition of electrically stimulated rabbit left atria contraction.; type: functional; procedure, shortened: as §1
Rattus norvegicus [12] = species on record: Rattus norvegicus; test: Compound evaluated for reducing diastolic blood pressure in spontaneously hypertensive rats.; type: functional; conditions: Artery; procedure, shortened: as §3
Rattus norvegicus [13] = species on record: Rattus norvegicus; test: Reducing systolic blood pressure in spontaneously hypertensive rats.; type: functional; conditions: Artery; procedure, shortened: as §2
Rattus norvegicus [14] = test: Systolic blood pressure after administration of a single oral dose (20 mg/kg); type: functional
Procedure, shortened: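 Conscious SHR trained for 2 weeks; systolic pressure by tail plethysmography after 2 h at 31 ± 1 °C, each reading the mean of five determinations. Only rats with basal >170 mmHg were used. After 24 h fasting, dosed by gavage in 20% PEG-400 in 0.5% aqueous methylcellulose (10 mL/kg). % change from basal at 1 h; mean ± SE, n = 12.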

Rattus norvegicus [15] = species on record: Rattus norvegicus; test: Compound evaluated for reducing diastolic blood pressure spontaneously hypertensive rats.; type: functional; conditions: Artery
Procedure, shortened: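 Male SHR (Okamoto strain, 290 ± 30 g) under sodium pentobarbitone anaesthesia (70 mg/kg ip) with tracheal cannulation. Arterial pressure recorded from the left carotid artery. Bolus iv via right femoral vein in PEG-400 (0.1 mL/kg), cumulative doses of 1, 3, 6, 10, 20 and 30 μg/kg, each followed for 15 min. ED25 for lowering diastolic pressure estimated.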

Rattus norvegicus [16] = test: Systolic blood pressure after administration of a single oral dose (20 mg/kg) in spontaneously hypertensive rats.; type: functional; procedure, shortened: as §2
Rattus norvegicus [17] = test: Effect (iv, 100 ug/kg) on diastolic blood pressure in anesthetized normotensive rat; type: functional, Artery
Procedure, shortened: (§4)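 Male Wistar rats, 290 ± 30 g, pentobarbitone anesthesia (70 mg/kg ip), tracheal cannulation. Carotid arterial pressure recorded, dosing via femoral vein. Bolus iv of 0.1 mg/kg in PEG-400 (0.1 mL/kg); effects recorded continuously for 15 min; peak rise in mmHg above basal.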

Oryctolagus cuniculus [18] = species on record: Oryctolagus cuniculus; test: Maximum contractile force in rabbit aorta strips; type: functional
Procedure, shortened: (§5)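 Rabbit aortic strips, after equilibration in Ca2+-free Krebs, switched to buffer with 10 mM K+. Repeated 1.5 mM Ca2+ pulses until reproducible. Increasing compound concentrations each given 10 min before a further 1.5 mM Ca2+ pulse. Maximum contractile force (mg) taken as vasoconstrictor effect; data as mean ± SEM at 10^-6 M.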

Oryctolagus cuniculus [19] = species on record: Oryctolagus cuniculus; test: Compound was evaluated for contraction on Electrically driven Rabbit left atria. at 10e-7 M; type: functional
Oryctolagus cuniculus [20] = species on record: Oryctolagus cuniculus; test: Compound was evaluated for contraction on Electrically driven Rabbit left atria. at 10e-8 M; type: functional
Rattus norvegicus [21] = test: Effect (iv, 100 ug/kg) on systolic blood pressure in anesthetized normotensive rat; type: functional, Artery; procedure, shortened: as §4
Oryctolagus cuniculus [22] = species on record: Oryctolagus cuniculus; test: Compound was tested in vitro for its effect on maximum contractile force in rabbit aorta strips; type: functional; procedure, shortened: as §5
Rattus norvegicus [23] = species on record: Rattus norvegicus; test: Compound evaluated for reducing diastolic blood pressure in normotensive rats.; type: functional, Artery
Oryctolagus cuniculus [24] = species on record: Oryctolagus cuniculus; test: Compound was evaluated for contraction on Electrically driven Rabbit left atria. at 10e-6 M; type: functional

T1 sequence (P15381 whole entry): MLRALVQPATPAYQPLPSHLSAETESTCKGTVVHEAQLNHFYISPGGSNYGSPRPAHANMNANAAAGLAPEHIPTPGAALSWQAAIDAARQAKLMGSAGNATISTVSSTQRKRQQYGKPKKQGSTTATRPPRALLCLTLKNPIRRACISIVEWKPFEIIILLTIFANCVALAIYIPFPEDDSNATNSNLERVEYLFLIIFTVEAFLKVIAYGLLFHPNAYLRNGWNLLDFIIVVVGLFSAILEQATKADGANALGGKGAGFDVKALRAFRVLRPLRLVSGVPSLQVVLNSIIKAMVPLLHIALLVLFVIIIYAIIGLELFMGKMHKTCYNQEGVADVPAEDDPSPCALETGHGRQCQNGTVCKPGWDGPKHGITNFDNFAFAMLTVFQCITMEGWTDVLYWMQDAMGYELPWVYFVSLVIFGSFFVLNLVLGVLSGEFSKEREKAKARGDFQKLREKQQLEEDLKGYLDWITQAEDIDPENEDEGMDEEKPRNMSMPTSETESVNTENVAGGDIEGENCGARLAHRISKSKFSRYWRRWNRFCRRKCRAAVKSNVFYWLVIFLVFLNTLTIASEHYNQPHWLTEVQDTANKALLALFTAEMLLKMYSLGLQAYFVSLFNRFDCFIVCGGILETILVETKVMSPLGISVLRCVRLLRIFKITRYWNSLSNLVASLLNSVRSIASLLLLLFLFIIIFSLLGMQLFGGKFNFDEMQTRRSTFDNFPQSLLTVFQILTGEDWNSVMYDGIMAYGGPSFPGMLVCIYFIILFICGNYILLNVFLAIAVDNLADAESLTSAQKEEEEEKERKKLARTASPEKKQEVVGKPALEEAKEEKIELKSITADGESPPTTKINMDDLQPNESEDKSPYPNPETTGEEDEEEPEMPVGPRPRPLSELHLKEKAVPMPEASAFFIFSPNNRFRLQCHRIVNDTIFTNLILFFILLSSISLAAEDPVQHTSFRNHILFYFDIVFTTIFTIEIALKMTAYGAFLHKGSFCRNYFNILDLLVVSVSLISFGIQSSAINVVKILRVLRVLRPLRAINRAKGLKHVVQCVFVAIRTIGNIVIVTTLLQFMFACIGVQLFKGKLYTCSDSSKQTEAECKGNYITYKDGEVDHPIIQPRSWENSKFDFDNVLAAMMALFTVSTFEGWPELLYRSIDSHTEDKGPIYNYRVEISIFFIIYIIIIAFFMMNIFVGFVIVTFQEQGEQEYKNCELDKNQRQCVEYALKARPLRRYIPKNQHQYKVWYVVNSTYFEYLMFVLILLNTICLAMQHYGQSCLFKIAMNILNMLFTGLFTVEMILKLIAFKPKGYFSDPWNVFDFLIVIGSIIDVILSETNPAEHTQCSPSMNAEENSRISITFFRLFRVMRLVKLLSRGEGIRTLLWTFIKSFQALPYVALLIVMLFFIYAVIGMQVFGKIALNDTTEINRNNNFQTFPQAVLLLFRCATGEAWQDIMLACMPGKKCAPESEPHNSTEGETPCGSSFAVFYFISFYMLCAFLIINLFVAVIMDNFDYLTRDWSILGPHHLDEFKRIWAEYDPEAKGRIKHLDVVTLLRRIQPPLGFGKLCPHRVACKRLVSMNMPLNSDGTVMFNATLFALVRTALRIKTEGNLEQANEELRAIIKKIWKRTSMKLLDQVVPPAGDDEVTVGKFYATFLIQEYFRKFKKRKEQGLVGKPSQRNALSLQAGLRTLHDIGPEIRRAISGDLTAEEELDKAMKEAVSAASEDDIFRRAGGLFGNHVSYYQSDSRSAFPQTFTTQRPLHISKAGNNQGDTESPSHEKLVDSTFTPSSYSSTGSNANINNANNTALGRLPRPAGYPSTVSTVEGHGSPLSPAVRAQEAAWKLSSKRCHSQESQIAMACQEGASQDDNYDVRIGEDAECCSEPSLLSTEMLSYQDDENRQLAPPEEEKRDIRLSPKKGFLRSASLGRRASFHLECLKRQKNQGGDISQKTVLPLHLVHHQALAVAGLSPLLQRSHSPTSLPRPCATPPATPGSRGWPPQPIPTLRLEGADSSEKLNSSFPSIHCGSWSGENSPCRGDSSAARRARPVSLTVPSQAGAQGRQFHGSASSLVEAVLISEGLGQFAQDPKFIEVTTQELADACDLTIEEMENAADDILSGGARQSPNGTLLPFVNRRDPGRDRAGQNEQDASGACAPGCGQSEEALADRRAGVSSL

Row | SMILES | Recovery (Oryctolagus cuniculus [3]) [%] | Relative potency (Oryctolagus cuniculus [5]) | Selectivity index [6] | IC50 (Oryctolagus cuniculus [7]) [nM] | IC50 (Oryctolagus cuniculus [8]) [nM] | Duration (Rattus norvegicus [10]) [min] | IC50 (Oryctolagus cuniculus [11]) [nM] | ED25 (Rattus norvegicus [13]) [mg/kg] | also measured
1 | CC1=NC(C)=C(C(=O)OCN2C(=O)c3ccccc3S2(=O)=O)C(c2cccc([N+](=O)[O-])c2)/C1=C(\O)OCC1CCCO1 (stereo not drawn) | 27.2 | – | – | – | – | – | – | – | IC50 [1]: 25.1 nM; Relative potency (Oryctolagus cuniculus [2]): 0.1; T1/2 [4]: 9.6 min
2 | CC1=NC(C)=C(C(=O)OCCCN2C(=O)c3ccccc3S2(=O)=O)C(c2ccccc2C(F)(F)F)/C1=C(\O)OCC1CCCCO1 (stereo not drawn) | 5 | 2.1 | 121 | 1.4 | 168 | – | – | – | –
3 | CCO/C(O)=C1\C(C)=NC(C)=C(C(=O)OCCCN2C(=O)c3ccccc3S2(=O)=O)C1c1cccc(Cl)c1Cl (stereo not drawn) | 0 | 1.6 | 200 | 1.8 | – | 2 | 353 | 0.015 | SBP change (Rattus norvegicus [9]): 36%; ED25 (Rattus norvegicus [12]): 0.012 mg/kg
4 | COC(=O)C1=C(C)NC(C)=C(C(=O)OC)C1c1ccccc1[N+](=O)[O-] [NIFEDIPINE] | 71.6 | – | – | – | – | 3 | 113 | 0.033 | SBP change (Rattus norvegicus [14]): 35%; ED25 (Rattus norvegicus [15]): 0.031 mg/kg
5 | CC1=NC(C)=C(C(=O)OCCN2C(=O)c3ccccc3S2(=O)=O)C(c2cccc([N+](=O)[O-])c2)/C1=C(\O)OC(C)(C)C (stereo not drawn) | 0 | 1.8 | 72 | 1.6 | 115 | – | – | – | SBP change (Rattus norvegicus [16]): 25%
6 | CC1=NC(C)=C(C(=O)OCCN2C(=O)c3ccccc3S2(=O)=O)C(c2ccccc2C(F)(F)F)/C1=C(\O)OC(C)C (stereo not drawn) | 0.5 | 2.5 | 103 | 1 | – | >15 | 102 | 0.009 | SBP change (Rattus norvegicus [16]): 37%; ED25 (Rattus norvegicus [12]): 0.008 mg/kg
7 | CC1=NC(C)=C(C(=O)OCCCN2C(=O)c3ccccc3S2(=O)=O)C(c2ccccc2[N+](=O)[O-])/C1=C(\O)OC(C)C (stereo not drawn) | 0.2 | 2.4 | 15 | 1.2 | 18.6 | – | – | – | –
8 | CCO/C(O)=C1\C(C)=NC(C)=C(C(=O)OCCN2C(=O)c3ccccc3S2(=O)=O)C1c1ccccc1C(F)(F)F (stereo not drawn) | 14.5 | 5.8 | 152 | 0.5 | 74.4 | – | – | – | –
9 | CC1=NC(C)=C(C(=O)OCCN2C(=O)c3ccccc3S2(=O)=O)C(c2cccc([N+](=O)[O-])c2)/C1=C(\O)OCC1CCCCO1 (stereo not drawn) | – | – | – | > 1000 | – | – | – | – | DBP (Rattus norvegicus [17]): 40; Max contractile force (Oryctolagus cuniculus [18]): 1940 mg; Contraction (Oryctolagus cuniculus [19]): 129.6%; Contraction (Oryctolagus cuniculus [20]): 114%; SBP (Rattus norvegicus [21]): 58.1; Max contractile activity (Oryctolagus cuniculus [22]): 1940 mg; DBP change (Rattus norvegicus [23]): 40%; Contraction (Oryctolagus cuniculus [24]): 141.2%
10 | CC1=NC(C)=C(C(=O)OCCCN2C(=O)c3ccccc3S2(=O)=O)C(c2cccc(Cl)c2Cl)/C1=C(\O)OC(C)C (stereo not drawn) | 0 | 1.4 | 75 | 2.1 | – | – | 157 | – | SBP change (Rattus norvegicus [9]): 11%
11 | CO/C(O)=C1\C(C)=NC(C)=C(C(=O)OCCCN2C(=O)c3ccccc3S2(=O)=O)C1c1cccc(Cl)c1Cl (stereo not drawn) | 0 | 3.6 | 686 | 0.8 | 521 | >15 | – | 0.012 | SBP change (Rattus norvegicus [9]): 35%; ED25 (Rattus norvegicus [12]): 0.01 mg/kg
